Measurements published in ChEMBL document CHEMBL1156387, “Novel esters of glaucarubolone as inducers of terminal differentiation of promyelocytic HL-60 cells and inhibitors of 7,12-dimethylbenz[a]anthracene-induced preneoplastic lesion formation in mouse mammary organ culture” (J Nat Prod, 2001).

Tests used:
[1] = test system: HL-60; test: Induction of cell differentiation in human HL60 cells assessed as superoxide anion production after 4 days by NBT reduction assay; format: functional, cell-based; settings: HL-60, 96 h
Summary of the method: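 Cells diluted to 10^5/mL and recovered overnight were exposed 4 days to samples (0.1% v/v DMSO final). Cell suspension (10^6 cells) was mixed 1:1 with NBT 2 mg/mL plus TPA 1 μg/mL in PBS and held 1 h at 37 °C. Formazan-positive cells were counted microscopically among >200 cells. EC50 from 5–7 concentrations in duplicate; 1α,25-dihydroxyvitamin D3 served as reference.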

[2] = test system: HL-60; test: Cytotoxicity against human HL60 cells assessed as loss of membrane integrity after 4 days by trypan blue exclusion assay; format: functional, cell-based; settings: HL-60, 96 h
Summary of the method: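 After 18 h recovery at 10^5 cells/mL, HL-60 cells were treated 4 days with samples (final DMSO 0.1% v/v). Cells were mixed 1:4 with trypan blue (0.2% w/v in PBS), held at least 5 min at room temperature and counted by hemocytometer. Viability was taken from duplicate samples; IC50 from 5–7 concentrations in duplicate.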

[3] = test system: HL-60; test: Selectivity index, ratio of cytotoxic IC50 to antiproliferative IC50 for human HL60 cells; format: functional
Summary of the method: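 Index = cytotoxic IC50 (trypan blue, 4-day HL-60 exposure) divided by antiproliferative IC50 ([3H]thymidine incorporation), each from dose–response with at least five points.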

[4] = test system: HL-60; test: Antiproliferative activity against human HL60 cells assessed as inhibition of [3H]thymidine incorporation after 4 days by liquid scintillation counter; format: functional, cell-based
Summary of the method: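 HL-60 cells in log phase diluted to 10^5 cells/mL, preincubated 18 h, then exposed to samples in DMSO (final 0.1% v/v; DMSO-only controls) for 4 days. Cells then pulsed with [3H]thymidine (0.5 μCi/mL, 65 Ci/mmol) for 18 h at 37 °C, 5% CO2, harvested onto glass fiber filters, scintillation counted; incorporation per 10^6 cells as % of DMSO control. IC50 from 5–7 concentrations in duplicate.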

[5] = Toxicity in BALB/c mouse mammary organ culture assessed as morphological changes in mammary gland at 2 uM after 10 days; format: tissue-based; settings: ex_vivo, 240 h
Summary of the method: (§1)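 Female BALB/c mice, 4 weeks old, primed 9 days with estradiol 1 μg plus progesterone 1 mg. Thoracic glands were cultured 10 days with insulin, prolactin, aldosterone and hydrocortisone plus test agent at 2 μM. DMBA 2 μg/mL was given for 24 h on day 3. Regression followed for 14 days in insulin alone. Glands were formalin-fixed and alum carmine-stained. Lesion incidence gave % inhibition versus DMBA control. Toxicity was scored as duct dilation or amorphous disintegration.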

[6] = Inhibition of DMBA-induced preneoplastic lesion formation in a BALB/c mouse mammary organ culture at 2 uM pretreated for 10 days before DMBA-challenge measured after 14 days; format: functional; settings: Mammary gland; summary of the method: as §1

| Compound | EC50 [1] [nM] | IC50 [2] [nM] | Ratio IC50 [3] | IC50 [4] [nM] | Activity [5] | inhibition at 2 µM [6] [%] |
| --- | --- | --- | --- | --- | --- | --- |
| CC1=CC(=O)[C@@H](O)[C@]2(C)[C@H]3[C@]4(O)OC[C@]35[C@H]([C@@H](C)[C@H]4O)[C@@H](OC(=O)C(=O)O[C@H]3C(=O)O[C@@H]4C[C@H]6C(C)=CC(=O)[C@@H](O)[C@]6(C)[C@H]6[C@]7(O)OC[C@]64[C@@H]3[C@@H](C)[C@H]7O)C(=O)O[C@@H]5C[C@@H]12.O=C(O)C(=O)O | > 1500 | 1800 | 3.6 | 500 | – | – |
| CC1=CC(=O)[C@@H](O)[C@]2(C)[C@H]3[C@]4(O)OC[C@]35[C@H]([C@@H](C)[C@H]4O)[C@@H](OC(=O)CC(C)(C)OP(=O)(O)O)C(=O)O[C@@H]5C[C@@H]12 | 3000 | 4400 | 6.5 | 700 | – | – |
| CC1=CC(=O)[C@@H](O)[C@]2(C)[C@H]3[C@]4(O)OC[C@]35[C@H]([C@@H](C)[C@H]4O)[C@@H](OC(=O)CC(O)(CC(C)C)CC(C)C)C(=O)O[C@@H]5C[C@@H]12 | > 50 | 40 | 1 | 40 | – | – |
| CCCC(=O)O[C@H]1C(=O)O[C@@H]2C[C@H]3C(C)=CC(=O)[C@@H](O)[C@]3(C)[C@H]3[C@]4(O)OC[C@]32[C@@H]1[C@@H](C)[C@H]4O | > 3000 | 3000 | – | > 3000 | Non-toxic | 82 |
| CC1=CC(=O)[C@@H](O)[C@]2(C)[C@H]3[C@]4(O)OC[C@]35[C@H]([C@@H](C)[C@H]4O)[C@@H](OC(=O)CC(C)C)C(=O)O[C@@H]5C[C@@H]12 | > 2000 | 1500 | 1.5 | 1000 | – | – |
| CC1=CC(=O)[C@@H](O)[C@]2(C)[C@H]3[C@]4(O)OC[C@]35[C@H]([C@@H](C)[C@H]4O)[C@@H](OC(=O)C3(CO)CC3)C(=O)O[C@@H]5C[C@@H]12 | 2000 | 2800 | 2.9 | 1000 | – | – |
| CC1=CC(=O)[C@@H](O)[C@]2(C)[C@H]3[C@]4(O)OC[C@]35[C@H]([C@@H](C)[C@H]4O)[C@@H](OC(=O)[C@@H](C)CO)C(=O)O[C@@H]5C[C@@H]12 | 1900 | 2500 | 4.3 | 600 | – | – |
| CC1=CC(=O)[C@@H](O)[C@]2(C)[C@H]3[C@]4(O)OC[C@]35[C@H]([C@@H](C)[C@H]4O)[C@@H](OC(=O)C(C)(C)C(=O)O)C(=O)O[C@@H]5C[C@@H]12 | > 7000 | > 7000 | >2.2 | 3200 | – | – |
| CC1=CC(=O)[C@@H](O)[C@]2(C)[C@H]3[C@]4(O)OC[C@]35[C@H]([C@@H](C)[C@H]4O)[C@@H](OC(=O)C=C(C3CC3)C3CC3)C(=O)O[C@@H]5C[C@@H]12 | 600 | 750 | 3.9 | 200 | – | – |
| CC1=CC(=O)[C@@H](O)[C@]2(C)[C@H]3[C@]4(O)OC[C@]35[C@H]([C@@H](C)[C@H]4O)[C@@H](OC(=O)[C@H](C)CO)C(=O)O[C@@H]5C[C@@H]12 | > 6000 | 6200 | 4.2 | 1500 | – | – |
| CC[C@](C)(O)C(=O)O[C@H]1C(=O)O[C@@H]2C[C@H]3C(C)=CC(=O)[C@@H](O)[C@]3(C)[C@H]3C4(O)OC[C@]32[C@@H]1[C@@H](C)[C@H]4O (single isomer, unassigned) [GLAUCARUBINONE] | 1800 | 1000 | 2.1 | 500 | – | – |
| COC(=O)[C@@]12OC[C@]34[C@H]([C@@H](O)[C@@H]1O)[C@@]1(C)CC(=O)C(O)=C(C)[C@@H]1C[C@H]3OC(=O)[C@H](OC(=O)C=C(C)C)[C@@H]24 [BRUSATOL] | – | – | – | – | Non-toxic | – |
| CC1=CC(=O)[C@@H](O)[C@]2(C)[C@H]3[C@]4(O)OC[C@]35[C@H]([C@@H](C)[C@H]4O)[C@@H](O)C(=O)O[C@@H]5C[C@@H]12 [GLAUCARUBOLONE] | 1300 | 1300 | 3.3 | 400 | – | – |
| CC(=O)O[C@H]1C(=O)O[C@@H]2C[C@H]3C(C)=CC(=O)[C@@H](O)[C@]3(C)[C@H]3[C@]4(O)OC[C@]32[C@@H]1[C@@H](C)[C@H]4O [HOLACANTHONE] | 200 | 500 | 2.5 | 200 | – | – |
| CC[C@](C)(OC(C)=O)C(=O)O[C@H]1C(=O)O[C@@H]2C[C@H]3C(C)=CC(=O)[C@@H](O)[C@]3(C)[C@H]3[C@@H](O)[C@H](O)[C@@]4(C)OC[C@]32[C@@H]14 [QUASSIMARIN] | 90 | 130 | 2.2 | 60 | – | – |
| CC[C@@H](C)C(=O)O[C@H]1C(=O)O[C@@H]2C[C@H]3C(C)=CC(=O)[C@@H](O)[C@]3(C)[C@H]3[C@@H](O)[C@H](O)[C@]4(C)OC[C@]32[C@@H]14 [SIMALIKALACTONE D] | > 200 | 200 | – | > 200 | – | – |
| CC1=CC(=O)[C@@H](O)[C@]2(C)[C@H]3[C@@H](O)[C@H](O)[C@@]4(C)OC[C@@]35[C@@H](C[C@@H]12)OC(=O)[C@H](O)[C@@H]45 [YADANZIOLIDE C] | 10000 | > 10000 | >6.7 | 1500 | – | – |

The remaining compounds from weak to strong by EC50 [1], led by results:

| EC50 [1] [nM] | Compound | IC50 [2] [nM] | Ratio IC50 [3] | IC50 [4] [nM] | Activity [5] | inhibition at 2 µM [6] [%] |
| --- | --- | --- | --- | --- | --- | --- |
| 500 | CC1=CC(=O)[C@@H](O)[C@]2(C)[C@H]3[C@]4(O)OC[C@]35[C@H]([C@@H](C)[C@H]4O)[C@@H](OC(=O)CN(C)C)C(=O)O[C@@H]5C[C@@H]12 | 800 | 1.6 | 500 | – | – |
| 500 | CC1=CC(=O)[C@@H](O)[C@]2(C)[C@H]3[C@]4(O)OC[C@]35[C@H]([C@@H](C)[C@H]4O)[C@@H](OC(=O)C(C)(C)CO)C(=O)O[C@@H]5C[C@@H]12 | 600 | 3.1 | 200 | – | – |
| 300 | CC1=CC(=O)[C@@H](O)[C@]2(C)[C@H]3[C@]4(O)OC[C@]35[C@H]([C@@H](C)[C@H]4O)[C@@H](OC(=O)C[C@]3(O)CC(C)CCC3C(C)C)C(=O)O[C@@H]5C[C@@H]12 (stereo partly specified) | 900 | 2.3 | 400 | – | – |
| 200 | CC1=CC(=O)[C@@H](O)[C@]2(C)[C@H]3[C@]4(O)OC[C@]35[C@H]([C@@H](C)[C@H]4O)[C@@H](OC(=O)CC(C)(C)O)C(=O)O[C@@H]5C[C@@H]12 [SOULARUBINONE] | 400 | 4.2 | 100 | – | – |
| 130 | CC1=CC(=O)[C@@H](O)[C@]2(C)[C@H]3[C@]4(O)OC[C@]35[C@H]([C@@H](C)[C@H]4O)[C@@H](OC(=O)CC3(O)CCCC3)C(=O)O[C@@H]5C[C@@H]12 | 380 | 2.1 | 190 | – | – |
| 90 | CC1=CC(=O)[C@@H](O)[C@]2(C)[C@H]3[C@]4(O)OC[C@]35[C@H]([C@@H](C)[C@H]4O)[C@@H](OC(=O)C=C(C(C)C)C(C)C)C(=O)O[C@@H]5C[C@@H]12 | 130 | 1.9 | 70 | – | – |
| 70 | COC(=O)[C@]12OC[C@]34[C@H]([C@@H](O)[C@@H]1O)[C@@]1(C)CC(=O)C(O)=C(C)[C@@H]1C[C@H]3OC(=O)[C@H](OC(=O)C=C(C)C)[C@@H]24 [BRUSATOL] | 170 | 2.5 | 70 | – | 70 |
| 25 | CC1=CC(=O)[C@@H](O)[C@]2(C)[C@H]3[C@]4(O)OC[C@]35[C@H]([C@@H](C)[C@H]4O)[C@@H](OC(=O)CC3(O)C(C)(C)CCC3(C)C)C(=O)O[C@@H]5C[C@@H]12 | 50 | 1.3 | 40 | – | – |
| 17 | CC[C@@](O)(CC(=O)O[C@H]1C(=O)O[C@@H]2C[C@H]3C(C)=CC(=O)[C@@H](O)[C@]3(C)[C@H]3[C@]4(O)OC[C@]32[C@@H]1[C@@H](C)[C@H]4O)C(C)C | 13 | 1.2 | 11 | – | – |
| 9 | CC1=CC(=O)[C@@H](O)[C@]2(C)[C@H]3[C@]4(O)OC[C@]35[C@H]([C@@H](C)[C@H]4O)[C@@H](OC(=O)CC(O)(C(C)C)C(C)C)C(=O)O[C@@H]5C[C@@H]12 | 9 | 1 | 9 | – | – |
